Screening results deposited in PubChem BioAssay by several laboratories.
Compounds with a hit are over-represented: about 1.7% of the library has one in this group of screens.
UCH37 DUB inh: inhibitors of human deubiquitinating enzyme UCH37. inhibition, % (concentration not given with the values). 0.33% of 330,000 active. purified proteasome/UCH37, Ub-AMC cleavage fluorescence. Q9Y5K5;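 active = mean inhibition over replicate wells above about 20%, limit read from the data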;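 note: 0% = compound-free wells with enzyme and 100% = wells lacking proteasome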
Target sequence (Q9Y5K5 whole entry, looked up): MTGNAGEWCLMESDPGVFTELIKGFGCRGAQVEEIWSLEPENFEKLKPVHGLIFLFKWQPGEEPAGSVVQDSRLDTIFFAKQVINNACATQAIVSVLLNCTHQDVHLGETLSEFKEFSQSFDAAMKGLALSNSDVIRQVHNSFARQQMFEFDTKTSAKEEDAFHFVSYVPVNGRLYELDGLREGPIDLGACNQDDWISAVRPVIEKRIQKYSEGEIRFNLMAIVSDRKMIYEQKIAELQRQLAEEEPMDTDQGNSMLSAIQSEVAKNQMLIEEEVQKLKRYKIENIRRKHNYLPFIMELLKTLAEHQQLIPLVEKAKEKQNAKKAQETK
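Assay system: Proteasome-bound UCH37. Buffer or medium: pH 7.4 Tris-HCl (50 mM) with ovalbumin, ATP-MgCl2, DTT. Incubation: 30 min preincubation with enzyme, 25 min cleavage at room temperature. Measured by: fluorescence, ex 355 nm, em 460 nm. Read-out basis: percent inhibition. Control set: wells without proteasome as full block, compound-free enzyme plus substrate as uninhibited.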
PLC-gamma1 inh: inhibitors of human phospholipase C gamma1; inhibition, % at 12.2 µM; purified PLC-gamma1, fluorogenic substrate, fluorescence; 0.84% of 370,000 active; in the data active = inhibition above about 9.5%
Rpn11 inh: blocks the human proteasome subunit Rpn11; 0.59% of 360,000 active; AID 588493; O00487; inhibition, % at 20 µM; human 26S proteasome, Ub4-pepOG fluorescence polarization; 20S core pre-blocked with epoxomicin;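 active = inhibition at 20 µM, scaled to each plate's controls, above about 33%, limit read from the data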
PLCb3 inh: inhibitors of human phospholipase C beta3. inhibition, % at 12.2 µM. 0.18% of 370,000 active. Q01970. Purified PLC-beta3, fluorogenic substrate, fluorescence. AID 720704;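 note: 0% = median of compound wells on plate and 100% = full blocker control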
PLCgamma1 ctr: inhibits human PLC-gamma1 in PLC-beta3 counter-screen | purified PLC-gamma1, fluorogenic substrate, fluorescence | AID 743258 | inhibition, % at 12.3 µM | shares compounds with PLC-gamma1 inh | 3.1% of 3,300 active; in the data active = inhibition above about 9.5%
PLCb3 confirm: human PLC-beta3 inhibition, confirmation | shares compounds with PLC-gamma1 inh | purified PLC-beta3, fluorogenic substrate fluorescence | inhibition, % at 12.3 µM | 1% of 3,300 active | AID 743261
Active calls of the source: *; . = no result shown. Cut-off read from the data, not from the text of the source, unless noted: active = inhibition above about 11%; inactive = the rest.

SMILES	UCH37 DUB inh	PLC-gamma1 inh	Rpn11 inh	PLCb3 inh	PLCgamma1 ctr	PLCb3 confirm
O=C(CN1CCCC1)NCC12CC3CC(CC(C3)C1)C2	4	11*	2	8	-1	1
Cc1ccc(C)c(NC2=NS(=O)(=O)c3ccccc32)c1	1	11*	2	-1	-9	1
COc1cc(C=Nn2c(C)n[nH]c2=S)ccc1OCc1ccccc1	2	.	.	.	.	.
Cc1cccc(-n2c(Cc3ccccc3)nnc2SCC(=O)N2CCOCC2)c1	0	14*	-11	4	-5	-3
N#CC(=C(O)CN1CCOCC1)c1nc2ccccc2s1	11	.	.	.	.	.
O=C(Cc1cccs1)NCc1ccccc1Br	1	12*	-26	6	-8	-6
CN1CCC(N[C@@H](Cc2ccccc2)C(=O)NCC(c2ccccc2)c2ccccc2)(C(=O)NC2CCCCC2)CC1	.	12*	.	9	-1	1
CCOc1ccc(-c2cc(C(=O)NN=C(C)c3cccnc3)c3ccccc3n2)cc1	-43	.	.	.	.	.
CCCCCCN1CCN(C2CN(Cc3cn(Cc4ccc(C)cc4)nn3)S(=O)(=O)C2)CC1 (stereo not drawn)	.	15*	.	7	-11	-4
COc1cc(/C=C2/C(=O)CNC2=O)ccc1O	.	5	22	1	.	.
Cc1ccc(C(=O)NNC(=O)C2CCN(C(=O)OC(C)(C)C)CC2)cc1	1	-1	-1	-6	.	.
COc1ccc(C=NNC(=O)c2ccccc2OC)cc1COc1ccc(C)cc1	-2	.	.	.	.	.
CN1C(=O)/C(=C/c2ccc(O)c([N+](=O)[O-])c2)NC1=S	18	1	-2	2	.	.
CC(=NNC(=O)c1ccncc1)C12CC3CC(CC(C3)C1)C2	-1	.	.	.	.	.
Cc1sc2ncn(CC(=O)NCCN3CCOCC3)c(=O)c2c1S(=O)(=O)N1CCC(C)CC1	-1	11*	0	3	-8	-5
CCN(CC)S(=O)(=O)c1cccc(C(=O)NN=Cc2ccc([N+](=O)[O-])o2)c1	3	.	.	.	.	.
Cc1cc(C(F)F)n2nc(C(=O)Nc3ccc(S(=O)(=O)N4CCCCCC4)cc3)nc2n1	-11	9.9*	-1	6	-4	-4
O=C(Cc1n[nH]c(=O)[nH]c1=O)NN=Cc1cccc(Cl)c1	4	.	.	.	.	.
Cc1cc(C)cc(NC(=O)CCNC(=O)c2ccc([N+](=O)[O-])cc2)c1	4	10*	0	-3	-8	-6
Cc1cnc2ccc(F)cc2c1	.	12*	5	6	-5	-4
COc1ccc2c(c1)c(C(=O)CN1CCOCC1)c(C)n2C	2	-7	-2	-10	.	.
Cc1c(C(=O)NCc2cccs2)oc2ccccc12	5	2	3	1	.	.
COC(=O)C=c1sc(=C(C#N)C(=O)NCc2ccco2)n(-c2ccccc2)c1=O	2	.	.	.	.	.
O=C(CS(=O)c1cccc(Cl)c1)Nc1ccccc1Cl (stereo not drawn)	6	11*	-5	4	11*	1
CCOc1cc(C=NNC(=O)CN2CCCCC2)ccc1OCc1cccc(Cl)c1	1	.	.	.	.	.
SMILES	UCH37 DUB inh	PLC-gamma1 inh	Rpn11 inh	PLCb3 inh	PLCgamma1 ctr	PLCb3 confirm
Cc1c(C#N)c(NC(=O)c2cccc(Cl)c2)n(Cc2ccccc2)c1C	-8	9.9*	12	1	0	1
OCCN(Cc1ccccc1)CC(O)COc1ccc(-c2ccccc2)cc1 (stereo not drawn)	2	13*	5	6	-2	-3
Cc1cc(C(F)(F)F)n(-c2nc(C(=O)NN=Cc3ccc(F)cc3)cs2)n1	5	.	.	.	.	.
Cc1cnnc2c1-c1no[n+]([O-])c1CC2	4	13*	-3	9	0	2
COc1ccc(CNC(=O)C(C)OC(=O)CON=C(C)c2ccc3c(c2)OCO3)cc1 (stereo not drawn)	1	.	.	.	.	.
COc1cc(C=NO)c(Br)cc1OCC(=O)Nc1ccccc1C	1	.	.	.	.	.
COc1ccc(Nc2cc(C)nc3nc(C)nn23)cc1Cl	1	9.6*	-5	6	-11	-4
COc1ccc(CCN2C(=O)CSC2=NNC(=O)c2ccc(C(C)(C)C)cc2)cc1OC	6	.	.	.	.	.
COC(=O)c1ccc(CSc2nnc(C)s2)cc1	4	3	0	11*	-3	0
O=[N+]([O-])c1ccc(N/N=C/c2cccc(O)c2O)c(S(=O)(=O)N2CCOCC2)c1	.	15*	-8	-5	-4	-5
CC(C)Cn1c(N)c(C(=O)CSc2nc3ccccc3n2C)c(=O)n(C)c1=O	1	1	24	3	.	.
O=C(NCC(=O)N(c1cccnc1)C(C(=O)NC1CCCCC1)c1ccccc1F)c1ccco1 (stereo not drawn)	1	11*	2	5	2	1
COc1ccc(/C=N/NC(=O)C(=O)N2CCN(c3ccccc3OC)CC2)cc1	.	12*	-6	-1	-5	-2
CO/N=C/C(C#N)=C/c1ccc(OC)cc1	.	15*	-2	7	-2	1
CCNC(=O)CN1C(=O)NC2(CCCc3cc(OC)ccc32)C1=O (stereo not drawn)	.	1	-2	8	.	.
COC1=C/C(=C/c2c(N)n3nc(-c4ccc(C)cc4)sc3nc2=O)C=CC1=O	7	-42	.	-50	.	.
C/C(=N\Nc1nc(-c2cc(C)ccc2C)cs1)c1cc2ccccc2oc1=O	.	10*	5	4	-19	-20
Cc1nn(-c2ccccc2)c(Cl)c1C=NNc1nc2ccccc2[nH]1	5	.	.	.	.	.
CCOC(=O)Cc1c[nH]c(=S)[nH]c1=O	.	11*	4	2	-4	0
COCCNCCCOc1ccc(Br)cc1Cl	4	11*	2	-4	9.5*	3
CC(C)C(C)NC(=O)COC(=O)C1CCN(S(=O)(=O)c2ccc3c(c2)OCCO3)CC1 (stereo not drawn)	2	11*	-2	-2	-6	-1
Cc1cc(C)n(N=Cc2cccc([N+](=O)[O-])c2)c(=O)c1	4	.	.	.	.	.
COC(=O)N[C@H](C(=O)N[C@@H](Cc1ccccc1)[C@@H](O)CN(Cc1ccc(-c2ccccn2)cc1)NC(=O)[C@@H](NC(=O)OC)C(C)(C)C)C(C)(C)C	.	15*	.	11*	-6	-5
CCCNC(=O)C(Cc1cccc(Cl)c1)NC(=O)c1ccccc1 (stereo not drawn)	1	5	-2	14*	-1	2
Cc1cc(C)nc(N(C#N)CCOc2ccc(Cl)cc2)n1	2	9.8*	4	-1	-6	-3
CC(C)Nc1nc(NC(C)C)nc(N(C)n2cnnc2)n1	-3	9.9*	-6	5	-4	-3
